The results in this text go back to the EternaBench riboswitch data.

For the series, the system named is MS2 coat protein. In words: apparent Kd, MS2 coat protein; higher = weaker binding; RNA-MaP array; FMN 200 µM where present. The essentials:
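Green signal from SNAP-549-labelled MS2 coat protein was normalised to red-channel RNA signal and to the median Fmax of control clusters. The protein was titrated from 0.7 or 1.5 nM, doubling to 3 µM, without and then with constant ligand, over designs transcribed by stalled E. coli RNA polymerase on Illumina sequencing-chip clusters, in 100 mM Tris-HCl pH 7.5, 80 mM KCl, 4 mM MgCl2, BSA, DTT, yeast tRNA and Tween-20. The apparent Kd is the median of filtered per-cluster binding-curve fits.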

Where [1] appears, read: designed as: OFF switch for flavin mononucleotide, no ligand.
Setting [2] is: ligand present: flavin mononucleotide, designed as: OFF switch for flavin mononucleotide.
Where [3] appears, read: designed as: ON switch for flavin mononucleotide, no ligand.
Where [4] appears, read: ligand present: flavin mononucleotide, designed as: ON switch for flavin mononucleotide.

As usually defined, the apparent Kd is a dissociation constant that holds for the conditions of the assay. For the sequence “UAAUGUAUAUAGGAUAUCUAGCUGGAUACAGCUAGAGAAGGAUGUACAUGAGGAUCACCCAUGUAAAUCUCAAU”, the “apparent Kd” value is 18.3 nM under setting [1] and 31.2 nM under setting [2]. With “GGUACUCAAAGAGUACCAAUACGAACAUGAGGAUCACCCAUGUAGGAUAUGCUACUCAAAGAGUAGCAGAAGGACAUGUGCCUA”, the “apparent Kd” value was 19.1 nM under setting [1] and 106 nM under setting [2]. Regarding “GCUUCGGCUGUGAGGAUAUCGGGCCCGAAAGGGCCCGAGAAGGCACAUGAGGAUCACCCAUGUAAGGUUGAAGU”, the “apparent Kd” value runs as follows: under setting [1], 18.8 nM; under setting [2], 15.4 nM. In the case of “AGAAAACAUGAGGAUCACCCAUGUGAGGAUAUCGAUGUCCAAGGGUGGGUGCGGGACUCGAGAAGGCACUUGGA”, the “apparent Kd” value under setting [1] came to 80.6 nM and the “apparent Kd” value under setting [2] amounted to 137 nM. With “UACAUUACUUAGAAGGGAUAUAUAUAAUUUUAGUCAGGAUAUAGAUACAAUACAACAUGAGGACAUGAGGAUCACCCAUGUAUU”, the “apparent Kd” value by setting is: under setting [3], 17.9 nM; under setting [4], 13.4 nM.

For “CGAGGUGGAGUGAGGAUAUCGUGUUCGAAAGAACGUGAGAAGGCACAUGAGGAUCACCCAUGUGAUUCUGCUCG”, the “apparent Kd” value reads like this: under setting [1], 45.7 nM; under setting [2], 270 nM. As for “GACUUGUUAGGAUAUCUUACUUUUGCAUCAUAGUAACCAUUGGAGAAGGGACAUGAGGAUCACCCAUGUUUGGA”, the “apparent Kd” value runs as follows: under setting [1], 32.9 nM; under setting [2], 28.9 nM. For the sequence “GAGGCUGGUCAGAAGGCGCUGCAGGCUGCGUAGCGAGGAUAUGACAUGAGGAUCACCCAUGUGGUAGCUGAUCCUCGGCGUUUA”, the “apparent Kd” value under setting [1] came out at 361 nM and the “apparent Kd” value under setting [2] turned out to be 33.3 nM.

“CGCUGUUGCGCAGGAUAUGCAUUGGAUUACAAUGCAGAAGGGCGAUUACAUGAGGAUCACCCAUGUGUAGACAGUGAAGAAGAG”: the “apparent Kd” value was found to be 300 nM under setting [3] and 37.2 nM under setting [4]. As to “UAAAGACAUGAGGAUCACCCAUGUGAGGAUAUCGGAGGUGACGGAGCGUCGAGUUCGGCGAGAAGGCGCAGGAA”, the “apparent Kd” value reads like this: under setting [1], 81 nM; under setting [2], 53.9 nM.

Turning to “UCGUCGCUAGGAGGAUAUACAUGAUCUCACACAUGUACCGCUCACGCCACAUGAGGAUCACCCAUGUAGAAGGCCUAGAGAGGU”, the “apparent Kd” value under setting [1] stood at 26.5 nM and the “apparent Kd” value under setting [2] came to 56.4 nM. On to “ACAUGACAUGAGGAUCACCCAUGUGAGGAUAUGCGAAAAAAAAAAAAAAAAAAAAUUGGCAGAAGGCACAAAAU”, for which the “apparent Kd” value by setting is: under setting [1], 167 nM; under setting [2], 180 nM. With “AGGGUUGUGCUAGGAUAUCCAGGUUUGCAACAAGGAGAAGGAGCACAUGAGGAUCACCCAUGUUCUCAAAGGCCAUGGCAAUAU”, the “apparent Kd” value is, setting by setting: under setting [1], 12.4 nM; under setting [2], 56.3 nM.

Turning to “GUGGUCAGACAUGAGGAUCACCCAUGUGGAAUAAAUAAGGCAUAGGAUAUGAAAUAUAGGAUAUAUCAGAAGGAUGGGUUGGUG”, the “apparent Kd” value reads like this: under setting [3], 164 nM; under setting [4], 191 nM. For the sequence “CAUUAUUAUCGAGGAUAUCCUAUUGAAAUUCUGGGAGAAGGCGGACUCAACAUGAGGAUCACCCAUGUGGGACGGAUGCUAGGG”, the “apparent Kd” value was found to be 22.9 nM under setting [1] and 20 nM under setting [2]. With “UUACAUACAAAGUUACAUGAGGAUCACCCAUGUUUAUUGGGAAGAAGGGUAACAGUAUUACAUAUAUAGGAUAUUUCACAAAUG”, the “apparent Kd” value worked out at 409 nM under setting [3] and 251 nM under setting [4]. For the sequence “GCCAACUCAUGAGGAUAUGGCACCUUAUUGGUGCCAGAAGGCGUGUCUAUUGACAUGAGGAUCACCCAUGUAUUAUAGUUGGCA”, the “apparent Kd” value reads like this: under setting [3], 678 nM; under setting [4], 105 nM. “AGCUCGGGUUAGGAUAUUCGCAGCAAGAUGACCGAAGAAGGGACCACAUGAGGAUCACCCAUGUUUGUUUAGAA”: the “apparent Kd” value was 25.9 nM under setting [1] and 24.5 nM under setting [2].

Regarding “AGCUGUGGCCGAGGAUAUCUAAAACUCAAAACCGAAAUAUAAUCGGACAUGAGGAUCACCCAUGUAGAGAAGGCGGUCUCAGCA”, the “apparent Kd” value by setting is: under setting [1], 78.8 nM; under setting [2], 157 nM. As for “UGGUACUAGGGAGGAUAUGGGAAGAUACAUGAGGAUCACCCAUGUUUAAGAAUGGCGAGAGGCAACUAGAAGGCCCUAGUACCU”, the “apparent Kd” value reads like this: under setting [3], 271 nM; under setting [4], 15.6 nM.

With “UUUUUACAUGAGGAUCACCCAUGUCAGGAUAUUCUUAUAUUUUAUUAUUUUAUUUUUUGAAGAAGGGACUAUUA”, the “apparent Kd” value was 118 nM under setting [1] and 70.5 nM under setting [2]. Turning to “AAGUUUAACGAAGGAUAUGGUUACAUGAGGAUCACCCAUGUAUUUUUUGUGAUCUUGAAAUAGUUCCAGAAGGUCGUAUACAUA”, the “apparent Kd” value under setting [1] was determined as 138 nM and the “apparent Kd” value under setting [2] is 359 nM. In the same order, the values of “UAAAAGUGAGGAUAUACAUUAAGGUAAGUCCGGAUGCGAAGACAUGAGGAUCACCCAUGUAGAAGGCACACAAA” are 32.1 nM and 146 nM. “AGUCGGAGCAGAGGAUAUACAUGAGGAUCACCCAUGUAAUAUGAUCUAGCCAGGAAACUGGCAAUGUAGAAGGCUGCUCCGACA”: the “apparent Kd” value is, setting by setting: under setting [1], 92.3 nM; under setting [2], 797 nM. For the sequence “UUCCGCGUUGUAAGGAUAUCUAAUUCUUAUGAAAUAGAGAAGGUACAUGAGGAUCACCCAUGUACUUGGGACUA”, the “apparent Kd” value worked out at 18.7 nM under setting [1] and 22.4 nM under setting [2]. On to “CUCAUGUGAGGAUAUCAGUAGUAAAAAAAUAAAAUUACUACUGAGAAGGCACAUGAGGAUCACCCAUGUGCAAA”, for which the “apparent Kd” value by setting is: under setting [1], 95.9 nM; under setting [2], 105 nM.

As for “GUUAGUUAAGGAUAUACAGGGAGCUGCGGCGUCUCGCCGCAACAUGAGGAUCACCCAUGUAGAAGGUGGCCAUU”, the “apparent Kd” value under setting [1] stood at 548 nM and the “apparent Kd” value under setting [2] turned out to be 586 nM. Regarding “AAUGAGACCGCAGGAUAUCCACAUGAGGAUCACCCAUGUUCUCAGAUCAGAAGCACGAUCUGCGAGGAGAAGGGCGACCUCAUA”, the “apparent Kd” value reads like this: under setting [3], 563 nM; under setting [4], 37.6 nM. In the same order, the values of “GCGAGCAUACAGAAGGGAUCGUCGUAGCGGCUGUCAGGAUAUGUAGCUUGGCCUAAACAUGAGGAUCACCCAUGUAUAAUGCUA” are 175 nM and 21 nM. With “AUGCUAUACGAAGGAUAUGGUUACAUGAGGAUCACCCAUGUAAUUCUUGUGAUCUUGUUUAAGUUCCAGAAGGUCGUAUAGCUA”, the “apparent Kd” value under setting [1] was 29.1 nM and the “apparent Kd” value under setting [2] was 88.2 nM. For “ACAUGACAAUCAGGAUAUCGACAUGAGGAUCACCCAUGUACGGGUGUCAAUCGAGAAGGGAUUGUAGCGCCAACUGAGACGUUU”, the “apparent Kd” value runs as follows: under setting [1], 78 nM; under setting [2], 110 nM.

Regarding “AAACAGCUAGGAUAUACCCUCCGUGAGACUCCCAAAUCGAAACAUGAGGAUCACCCAUGUAGAAGGAGCUGACG”, the “apparent Kd” value by setting is: under setting [1], 13.4 nM; under setting [2], 12.2 nM. As to “CUUUUAUAAUAGAAGGUAGACUUCAUGAGGAUCACCCAUGUGUUGGUACUAAGGAUAUGUAGUAACAUGAGGAUCACCCAUGUU”, the “apparent Kd” value reads like this: under setting [3], 22.6 nM; under setting [4], 22.2 nM. With “GGCGGUGAUCUAUUAGGACACAUGAGGAUCACCCAUGUGACAGAGGAUAUACGGAACUUUGGAUAGUAGAAGGCUGUCGCAAAA”, the “apparent Kd” value by setting is: under setting [1], 315 nM; under setting [2], 119 nM.

Regarding “UGGUACUAGGGAGGAUAUGGGAAGAUACAUGAGGAUCACCCAUGUUUAAGAAUGCCGAGAGGCAACUAGAAGGCCCUGGUACCU”, the “apparent Kd” value under setting [3] was 459 nM and the “apparent Kd” value under setting [4] came to 17.9 nM. As for “GUUUUCGCAUGAGGAUAUGCUCGCAUUUCUAGAGCAGAAGGUAUGUCUAUAGACAUGAGGAUCACCCAUGUAUUUAACUUUGAA”, the “apparent Kd” value under setting [3] turned out to be 186 nM and the “apparent Kd” value under setting [4] is 34.4 nM. In the same order, the values of “UGGUACUAGGGAGGAUAUGGGAAGAUACAUGAGGAUCACCCAUGUUUAAGAAUGCCGAGAGGCAACUAGAAGGGCCUAGUACCU” are 804 nM and 280 nM.

Turning to “ACUUGUAAGUAGAAGGUAGUCAUUAUAUUAAUCAUGUAAACAUGAGGAUCACCCAUGUAGAGUACUAAGGAUAUACAUCGAUAG”, under setting [2], the “apparent Kd” value is 9.91 nM.

In the case of “ACAUGAGGAUCACCCAUGUUAUCAGGGACUUCAAUUAUUUCUAGAAGGCUGUUUACUUGUUAGUCAGAGGAUAUAGAAUUAAAU”, the “apparent Kd” value was 14.5 nM under setting [1] and 15.9 nM under setting [2]. Turning to “AAAAUAAAAAGGCAGGAUAUCCAAAAUAAAACAUGAGGAUCACCCAUGUAAAUAAAAAUAAAGUGGGAGAAGGGUUAAAAAUAAAA”, the “apparent Kd” value amounted to 58.3 nM under setting [3] and 45.3 nM under setting [4]. For “AAUAAACUCACAGGAUAUAGCAGAGGUCGCGUAAACUUACAGGCGACUAUGCUAGAAGGGUGACCACAUGAGGAUCACCCAUGU”, the “apparent Kd” value runs as follows: under setting [3], 836 nM; under setting [4], 161 nM. Consider “AGUUUACAUGAGGAUCACCCAUGUGAGGAUAUGGUUUCGCUGGCCGUAGCCAGUGGAACCAGAAGGCGCAUGAU”, for which the “apparent Kd” value was 76 nM under setting [1] and 349 nM under setting [2]. Consider “AAAAAACAUGAGGAUCACCCAUGUAAAAAUAUGGGAGGAUAUUCAAACACGAAAGUGAAAGAAGAAGGCCUAAAAA”, for which the “apparent Kd” value under setting [3] was 66.6 nM and the “apparent Kd” value under setting [4] was 23.3 nM. Take “GUAGCAUACCGAGGAUAUUCAGGGCGUGGAUAGACAUGAGGAUCACCCAUGUGGCGAAAGCCUAGGGAGAAGGCGGAAUGCUAC”: the “apparent Kd” value under setting [3] stood at 26.9 nM and the “apparent Kd” value under setting [4] is 17.6 nM. Regarding “UAAAUACAUGAGGAUCACCCAUGUCAAAAGACAUGAGGAUAUGUACAGACUUCGGUCUGUACAGAAGGCAUGAAUA”, the “apparent Kd” value under setting [3] came to 652 nM and the “apparent Kd” value under setting [4] turned out to be 46.7 nM. Turning to “CCUCGACAUGAGGAUCACCCAUGUCAGGAUAUUGUGUUUUUGGUUUUUUACCUUUAGGCAAGAAGGGAUGUGUG”, the “apparent Kd” value runs as follows: under setting [1], 16 nM; under setting [2], 21.4 nM. With “GGAUCGAAUGUGAGGAUAUACCUAUGGAAACAUAGGUAGAAGGCACAUGAGGAUCACCCAUGUCCUAACGGUCC”, the “apparent Kd” value under setting [1] was determined as 419 nM and the “apparent Kd” value under setting [2] is 456 nM. In the same order, the values of “GGAUGAGAAACUCAUCCAUAACGAACAUGAGGAUCACCCAUGUAGGAUAUGCUACUCAAAGAGUAGCAGAAGGACAUGUGCCUU” are 29.8 nM and 259 nM.
